Results on three compounds are retold here after ChEMBL document CHEMBL3351397, “Synthesis and bioactivity of novel amino-pyrazolopyridines” (Eur J Med Chem, 2014).

Active and inactive are the calls of the source. The calls are words filed in the database; no cut-off is given here. A value given as a limit tells only on which side of the number the result lay.

The subject of series [1] is K562. As to the kind of experiment: Induction of apoptosis in human K562 cells at 40 uM after 72 hrs using Hoechst 33342 by fluorescence microscopy. The series is classed as functional, cell-based. Put shortly: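 K562 cells were treated 72 h at 40 µM, then stained with Hoechst 33342 for 15 min at 37 °C. Nuclear morphology, scored as condensed nuclei, was examined by fluorescence microscopy. Etoposide served as positive control.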

Series [2] deals with U-937. Put plainly: Induction of apoptosis in human U937 cells assessed as induction of caspase 3/7 activity at 40 uM after 48 hrs by luminescent assay relative to untreated control. In kind it is functional. A digest of the protocol: (§1)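 Cells at 3 × 10⁵/mL were treated with test compounds at 40 µM for 8, 24 or 48 h. Culture was then mixed 1:1 with Caspase-Glo 3/7 reagent and incubated 1 h at room temperature; the reagent lyses cells, caspase cleaves the substrate and luciferase gives luminescence. Results are fold change versus untreated cells.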

Series [3] addresses T1, Nuclear factor NF-kappa-B complex (Homo sapiens) (UniProt Q00653+P19838+Q04206). As to the kind of experiment: Inhibition of TNFalpha-induced NF-kB transactivation in human K562 cells at 40 uM after 8 hrs by luciferase reporter gene assay. On the technique in general: In a reporter assay the amount or activity of a reporter protein is the signal.
Series [4] concerns Jurkat. As to the kind of experiment: Induction of apoptosis in human Jurkat cells assessed as induction of caspase 3/7 activity at 40 uM after 48 hrs by luminescent assay relative to untreated control. In kind it is functional. Put shortly:
as §1

Series [5] concerns the target T1, Nuclear factor NF-kappa-B complex (Homo sapiens). As to the kind of experiment: Inhibition of TNFalpha-induced NF-kB pathway in human K562 cells after 8 hrs by luciferase reporter gene assay. The series is classed as cell-based. A digest of the protocol: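 K562 cells were electroporated with an NF-κB-RE firefly luciferase reporter (5 µg) plus phRG-TK Renilla plasmid, then recovered 24 h in RPMI/10% FCS. Cells were resuspended at 1 × 10⁶/mL in RPMI/0.1% FCS, pretreated 2 h, then stimulated with TNFα 20 ng/mL for 6 h (8 h total). Dual-Glo firefly/Renilla ratio read at 22 °C; three independent experiments.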

In series [6] the test system is K562. Put plainly: Cytotoxicity against human K562 cells after 24 to 72 hrs by CellTiter-Glo luminescent cell viability assay. In kind it is functional, cell-based. Put shortly:
(§2)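 K562 cells were grown in RPMI with 10% FCS and 1% antibiotic-antimycotic at 37 °C, 5% CO2. Cells were exposed to a range of concentrations for 24 and 72 h and metabolic activity was read. Data were normalized to untreated control as % viable cells, mean ± SD of three determinations, with IC50 derived from dose-response curves.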

The subject of series [7] is Jurkat. Put plainly: Induction of apoptosis in human Jurkat cells assessed as induction of caspase 3/7 activity at 40 uM after 8 to 48 hrs by luminescent assay relative to untreated control in presence of 50 uM z-VAD. The series is classed as functional, cell-based. Put shortly: (§3)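 Caspase-Glo 3/7 readout at 3 × 10⁵ cells/mL. Cells were pretreated 1 h with the pan-caspase inhibitor Z-VAD(OMe)-FMK, then exposed to compounds at 40 µM for 8, 24 and 48 h. Culture was mixed 1:1 with reagent for 1 h at room temperature; luminescence is expressed as fold change over untreated cells.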

The test system of series [8] is K562. Put plainly: Cytotoxicity against human K562 cells at 40 uM assessed as reduction in cell viability after 72 hrs by CellTiter-Glo luminescent assay relative to control. In kind it is functional. Put shortly:
(§4)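 K562 cells in RPMI/10% FCS at 37 °C, 5% CO2 were exposed to a single 40 µM concentration for 24 or 72 h. Metabolic activity was normalized to untreated control as % viable cells, mean ± SD of three determinations. Etoposide served as positive control.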
Background: ATP-based viability assays read luminescence as a measure of living cells.

The next series deals with PBMC. Put plainly: Cytotoxicity against human PBMCs after 24 to 72 hrs by CellTiter-Glo luminescent cell viability assay. The series is classed as cell-based. The settings on record: for Activity: human, pbmc. Put shortly:
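PBMCs from healthy donors were isolated by Ficoll centrifugation (400 g, 20 min) of blood diluted 1:1 in RPMI, then washed 2–3 times. Cells rested 24 h at 37 °C, 5% CO2 before dosing. They were then treated as for K562: 40 µM screen and dose-response at 24 and 72 h, % viable versus control, mean ± SD of three determinations.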

Series [9] deals with K562. Put plainly: Induction of apoptosis in human K562 cells assessed as induction of caspase 3/7 activity at 40 uM after 8 to 48 hrs by luminescent assay relative to untreated control in presence of 50 uM z-VAD. In kind it is functional, cell-based. Put shortly: as §3
Series [10] has as its system U-937. Put plainly: Induction of apoptosis in human U937 cells assessed as induction of caspase 3/7 activity at 40 uM after 24 hrs by luminescent assay relative to untreated control. The series is classed as functional. Put shortly: as §1
The subject of series [11] is K562. Put plainly: Cytotoxicity against human K562 cells after 72 hrs by CellTiter-Glo luminescent cell viability assay. In kind it is functional, cell-based. The following applies: K562, 72 h. Put shortly: as §2
For series [12], the system named is K562. As to the kind of experiment: Induction of apoptosis in human K562 cells assessed as induction of caspase 3/7 activity at 40 uM after 48 hrs by luminescent assay relative to untreated control. In kind it is functional. Put shortly: as §1
The test system of series [13] is U-937. As to the kind of experiment: Induction of apoptosis in human U937 cells assessed as induction of caspase 3/7 activity at 40 uM after 8 to 48 hrs by luminescent assay relative to untreated control in presence of 50 uM z-VAD. The series is classed as functional, cell-based. Put shortly: as §3
The subject of series [14] is Jurkat. As to the kind of experiment: Induction of apoptosis in human Jurkat cells assessed as induction of caspase 3/7 activity at 40 uM after 8 hrs by luminescent assay relative to untreated control. The series is classed as functional. Put shortly:
as §1

In series [15] the test system is K562. Put plainly: Cytotoxicity against human K562 cells assessed as reduction in cell viability at 40 uM after 24 hrs by CellTiter-Glo luminescent assay. In kind it is functional. Put shortly: as §4
Series [16] has as its system K562. As to the kind of experiment: Induction of apoptosis in human K562 cells assessed as induction of caspase 3/7 activity at 40 uM after 8 hrs by luminescent assay relative to untreated control. The series is classed as functional. Put shortly:
as §1

Series [17] concerns U-937. As to the kind of experiment: Induction of apoptosis in human U937 cells assessed as induction of caspase 3/7 activity at 40 uM after 8 hrs by luminescent assay relative to untreated control. In kind it is functional. Put shortly: as §1
Series [18] relates to Jurkat. Put plainly: Induction of apoptosis in human Jurkat cells assessed as induction of caspase 3/7 activity at 40 uM after 24 hrs by luminescent assay relative to untreated control. In kind it is functional. Put shortly: as §1
Series [19] has as its system K562. As to the kind of experiment: Induction of apoptosis in human K562 cells assessed as induction of caspase 3/7 activity at 40 uM after 24 hrs by luminescent assay relative to untreated control. The series is classed as functional. A digest of the protocol:
as §1

For series [20], the target named is T1, Nuclear factor NF-kappa-B complex (Homo sapiens). Put plainly: Inhibition of TNFalpha-induced NF-kB transactivation in human K562 cells after 8 hrs by luciferase reporter gene assay.
For series [21], the system named is K562. Put plainly: Cytotoxicity against human K562 cells assessed as reduction in cell viability at 8.2 uM after 24 hrs by CellTiter-Glo luminescent assay. The series is classed as functional, cell-based.
In series [22] the target is T1, Nuclear factor NF-kappa-B complex (Homo sapiens). Put plainly: Inhibition of TNFalpha-induced NF-kB pathway in human K562 cells assessed as inhibition of IL-8 release preincubated for 2 hrs before TNFalpha addition measured after 24 hrs by sandwich ELISA. In kind it is cell-based. A digest of the protocol:
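K562 cells were pretreated 2 h with compound, then activated with TNFα 20 ng/mL for 22 h (24 h total). Supernatant IL-8 was quantified by sandwich ELISA: pre-coated anti-IL-8 wells for 2 h at room temperature, peroxidase-conjugated polyclonal anti-IL-8 for 60 min, then H2O2/TMB colorimetric development. Mean ± SD of three determinations.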
Background: ELISA stands for enzyme-linked immunosorbent assay.

T1 sequence (P19838 whole entry, looked up): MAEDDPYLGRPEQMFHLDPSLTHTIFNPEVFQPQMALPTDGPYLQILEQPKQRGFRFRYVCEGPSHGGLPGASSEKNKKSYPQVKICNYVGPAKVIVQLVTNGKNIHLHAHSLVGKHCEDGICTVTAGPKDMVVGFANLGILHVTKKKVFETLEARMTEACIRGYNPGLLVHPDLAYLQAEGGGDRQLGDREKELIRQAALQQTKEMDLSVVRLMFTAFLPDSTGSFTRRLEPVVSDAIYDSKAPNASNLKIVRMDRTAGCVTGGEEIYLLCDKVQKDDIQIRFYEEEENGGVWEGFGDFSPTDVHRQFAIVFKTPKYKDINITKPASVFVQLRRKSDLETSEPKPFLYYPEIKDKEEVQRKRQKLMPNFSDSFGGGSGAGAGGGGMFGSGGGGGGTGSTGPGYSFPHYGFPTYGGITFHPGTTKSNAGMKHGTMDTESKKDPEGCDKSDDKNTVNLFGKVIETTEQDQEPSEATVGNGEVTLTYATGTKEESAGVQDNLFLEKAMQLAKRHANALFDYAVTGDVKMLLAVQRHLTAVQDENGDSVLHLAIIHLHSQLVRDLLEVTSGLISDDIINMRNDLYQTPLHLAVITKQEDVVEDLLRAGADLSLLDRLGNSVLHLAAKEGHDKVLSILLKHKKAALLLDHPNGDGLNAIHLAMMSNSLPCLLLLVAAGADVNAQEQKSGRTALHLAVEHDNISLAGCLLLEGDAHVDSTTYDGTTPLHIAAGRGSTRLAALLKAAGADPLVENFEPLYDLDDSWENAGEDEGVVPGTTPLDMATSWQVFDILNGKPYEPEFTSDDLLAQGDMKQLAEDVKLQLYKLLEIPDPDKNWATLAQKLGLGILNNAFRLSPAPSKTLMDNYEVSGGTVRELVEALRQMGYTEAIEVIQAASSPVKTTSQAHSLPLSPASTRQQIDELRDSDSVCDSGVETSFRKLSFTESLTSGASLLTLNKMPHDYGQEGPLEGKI
T1 sequence (Q00653 whole entry, looked up): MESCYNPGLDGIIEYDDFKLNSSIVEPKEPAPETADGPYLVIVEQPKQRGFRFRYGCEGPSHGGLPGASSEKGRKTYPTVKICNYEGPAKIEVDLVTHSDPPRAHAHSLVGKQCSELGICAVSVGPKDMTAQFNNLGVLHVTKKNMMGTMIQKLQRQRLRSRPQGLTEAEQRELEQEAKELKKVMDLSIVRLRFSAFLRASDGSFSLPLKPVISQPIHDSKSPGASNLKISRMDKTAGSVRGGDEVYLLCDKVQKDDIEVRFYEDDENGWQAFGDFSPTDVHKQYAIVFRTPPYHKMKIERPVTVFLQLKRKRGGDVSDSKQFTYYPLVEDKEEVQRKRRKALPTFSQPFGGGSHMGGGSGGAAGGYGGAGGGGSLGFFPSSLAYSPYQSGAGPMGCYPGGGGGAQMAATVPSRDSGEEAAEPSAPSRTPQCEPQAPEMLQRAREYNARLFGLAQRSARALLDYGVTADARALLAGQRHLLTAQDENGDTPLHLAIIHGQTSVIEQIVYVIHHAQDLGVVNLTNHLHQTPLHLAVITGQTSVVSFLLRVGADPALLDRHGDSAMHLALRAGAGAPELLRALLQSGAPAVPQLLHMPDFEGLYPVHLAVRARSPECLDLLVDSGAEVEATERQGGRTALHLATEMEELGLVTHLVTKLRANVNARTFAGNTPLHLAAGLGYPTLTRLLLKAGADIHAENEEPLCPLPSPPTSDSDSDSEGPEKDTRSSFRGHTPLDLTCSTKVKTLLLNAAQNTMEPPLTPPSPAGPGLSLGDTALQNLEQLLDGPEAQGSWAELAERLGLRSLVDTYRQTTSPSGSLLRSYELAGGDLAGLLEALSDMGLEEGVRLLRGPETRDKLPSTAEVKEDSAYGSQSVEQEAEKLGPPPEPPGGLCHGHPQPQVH
T1 sequence (Q04206 whole entry, looked up): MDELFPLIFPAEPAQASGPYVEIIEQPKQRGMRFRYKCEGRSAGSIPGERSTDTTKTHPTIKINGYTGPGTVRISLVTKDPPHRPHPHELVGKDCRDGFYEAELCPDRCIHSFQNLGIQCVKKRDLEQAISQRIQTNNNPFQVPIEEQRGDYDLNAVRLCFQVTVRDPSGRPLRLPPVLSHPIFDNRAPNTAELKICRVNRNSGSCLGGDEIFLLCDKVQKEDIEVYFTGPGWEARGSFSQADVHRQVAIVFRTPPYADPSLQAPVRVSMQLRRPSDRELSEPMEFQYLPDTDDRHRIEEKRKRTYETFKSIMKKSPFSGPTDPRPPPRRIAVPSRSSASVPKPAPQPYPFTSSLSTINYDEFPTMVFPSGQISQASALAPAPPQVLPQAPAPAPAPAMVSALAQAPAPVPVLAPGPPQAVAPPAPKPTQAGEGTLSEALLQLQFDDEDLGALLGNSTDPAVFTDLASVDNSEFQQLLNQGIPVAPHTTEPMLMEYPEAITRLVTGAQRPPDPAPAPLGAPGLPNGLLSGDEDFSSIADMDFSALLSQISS

As for `Cc1cnc2[nH]nc(N)c2c1-c1ccccc1`, the outcome with K562 [1] was Active. In addition, the Activity is 4.35% in the series on U-937 [2]; >50% in the series with K562 [8]; “Non-toxic” with PBMC; 5.87% with U-937 [10]; 2.9% in the series with K562 [12]; 1.27% in the series with Jurkat [14]. In addition, the values for the Activity with K562 [15], in the series with Jurkat [18] and in the series with K562 [19] were <50%, 1.31% and 3.62, respectively. Besides, the inhibition entry in [3] and in [5] was “Active” in each case. In addition, the Fold change with Jurkat [4] came out at 1.44; with K562 [16], 1.26; in the series with U-937 [17], 1.73. Besides, the IC50 in the series on K562 [6] and in the series on K562 [11] was 35 µM throughout. Besides, the outcome with Jurkat [7], with K562 [9] and in the series with U-937 [13] was inactive. The inhibition entry in series [20] was “Dose-dependent effect”.
Regarding `CC1Cc2cnc3[nH]nc(N)c3c2-c2ccccc21` (stereo not given), the result in the series with K562 [1] was Active. The Activity in the series with U-937 [2] is 1.48%; in the series with K562 [6], “Dose-dependent effect”; in the series with K562 [8] it was >50%; with U-937 [10], 6.27%; with K562 [12], 1.55%; in the series with Jurkat [14], 8.89%. Moreover, the Activity with Jurkat [18] was determined as 5.38%; with K562 [19] it was 2.04. Also, the inhibition result in series [3] is “Active”. The Fold change with Jurkat [4] is 2.11; in the series with K562 [16], 1.44; in the series on U-937 [17], 16.5. Besides, the IC50 (usually the concentration at which inhibition is half-maximal) in the series with K562 [6] worked out at 36.5 µM; with PBMC (Homo sapiens, PBMC), 36.6 µM. Besides, the outcome in the series with Jurkat [7], in the series on K562 [9], in the series on K562 [21] and in the series on U-937 [13] was inactive. Moreover, the inhibition entry in series [20] and in series [22] was “Dose-dependent effect” throughout.
For the compound `Nc1n[nH]c2ncc3c(c12)-c1ccccc1CC3`, the outcome in the series with K562 [1] was Active. Also, the Activity is 1.74% with U-937 [2]; >50% with K562 [8]; “Non-toxic” in the series on PBMC; 5.84% with U-937 [10]; 2.23% in the series on K562 [12]; 2.86% in the series with Jurkat [14]. Also, the Activity in the series with Jurkat [18] was 2.73%; with K562 [19] it was 2.5. The inhibition result in series [3] is “Active”. For the same compound, the figures for the Fold change with Jurkat [4], in the series on K562 [16] and with U-937 [17] were 2.05, 1.37 and 11.7, respectively. The same compound yielded an IC50 in the series on K562 [6] of 27.6 µM. The outcome with Jurkat [7], in the series with K562 [9] and in the series with U-937 [13] was inactive. Moreover, the inhibition result in series [20] is “Dose-dependent effect”.
